The values that follow come from ChEMBL document CHEMBL4480390, “Cink4T, a quinazolinone-based dual inhibitor of Cdk4 and tubulin polymerization, identified via ligand-based virtual screening, for efficient anticancer therapy” (Eur J Med Chem, 2019).

The target of experiment [1] is T1, Cyclin-dependent kinase 4/cyclin D1 (Homo sapiens) (UniProt P11802+P24385). Kind of experiment: Inhibition of CDK4/cyclin D1 in human T47D cells assessed as reduction in phosphorylation of pRb at Ser807/11 residues at 0.75 uM measured after 18 hrs by Western blot analysis. The class given is cell-based. In short, it runs like this:
(§1)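 T47D cells left untreated or treated 18 h at 0.75 or 1.5 µM. Western blots probed with phospho-specific pRb antibodies (Ser780, Ser795, Ser807/811) and a total-pRb antibody; HRP-conjugated secondary for detection.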
Background: In western blotting, separated proteins are transferred to a membrane and probed.

For experiment [2], the system named is A549. Kind of experiment: Cell cycle arrest in human A549 cells assessed as ratio of G1 to S phase at 0.8 uM treated 32 hrs post mimosine addition measured after 18 hrs in presence of fresh medium by propidium iodide staining based flow cytometry (reference value: 2.5). The class given is functional. For orientation: Flow cytometry measures light scatter and fluorescence of single cells or particles in a stream.

For experiment [3], the system named is A549. Briefly: Effect on CDK1 expression in human A549 cells at 0.8 to 1.6 uM measured after 18 hrs by Western blot analysis. The class given is functional, cell-based.
Experiment [4] concerns the target T1, Cyclin-dependent kinase 4/cyclin D1 (Homo sapiens). Briefly: Inhibition of CDK4/cyclin D1 in human T47D cells assessed as reduction in phosphorylation of pRb at Ser780 residues at 0.75 to 1.5 uM measured after 18 hrs by Western blot analysis. The class given is cell-based. In short, it runs like this:
as §1

For experiment [5] the target is unchanged. Briefly: Inhibition of CDK4/cyclin D1 in human T47D cells assessed as reduction in phosphorylation of pRb at Ser807/11 residues at 1.5 uM measured after 18 hrs by Western blot analysis. The class given is cell-based. In short, it runs like this: as §1
Another experiment addresses T2, Cytochrome P450 1A2 (Homo sapiens, UniProt P05177).
T2 sequence (P05177 whole entry): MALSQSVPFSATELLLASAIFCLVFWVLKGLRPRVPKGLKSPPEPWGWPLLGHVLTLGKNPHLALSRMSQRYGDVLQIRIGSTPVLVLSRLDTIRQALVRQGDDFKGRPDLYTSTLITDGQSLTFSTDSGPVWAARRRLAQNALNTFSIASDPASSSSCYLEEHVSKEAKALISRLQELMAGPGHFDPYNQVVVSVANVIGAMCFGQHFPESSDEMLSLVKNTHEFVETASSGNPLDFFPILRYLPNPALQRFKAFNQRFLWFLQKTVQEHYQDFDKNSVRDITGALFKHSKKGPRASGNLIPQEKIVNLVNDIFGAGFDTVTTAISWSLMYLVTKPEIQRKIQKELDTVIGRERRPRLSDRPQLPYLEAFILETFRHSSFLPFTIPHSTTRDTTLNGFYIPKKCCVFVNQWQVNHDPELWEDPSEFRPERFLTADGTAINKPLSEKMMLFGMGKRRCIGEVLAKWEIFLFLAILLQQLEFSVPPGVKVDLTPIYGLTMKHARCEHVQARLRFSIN
Briefly: Inhibition of recombinant human CYP1A2 expressed in baker's yeast-derived microsomes using 3-cyano-7-ethoxycoumarin as substrate by fluorescence assay. The class given is ADME.

Experiment [6] relates to A549. Briefly: Cell cycle arrest in human A549 cells assessed as accumulation at S phase at 1.6 uM measured after 18 hrs by propidium iodide staining based flow cytometry (reference value: 21%). It counts as functional.
Experiment [7] has as its system T47D. Kind of experiment: Cell cycle arrest in human T47D cells assessed as ratio of G1 to S phase at 0.75 uM measured after 18 hrs by propidium iodide staining based flow cytometry (reference value: 2.65). It counts as functional.
For another experiment, the target named is CDK9/cyclin T1 (Homo sapiens, UniProt P50750). Briefly: Inhibition of N-terminal GST-HIS6 fusion protein tagged human full length CDK9 (M1 to F372 residues)/N-terminal HIS6-fused human Cyclin-T1 (M1 to K726 residues) expressed in Sf9 cells using RBCTF as substrate measured after 1 hr by ADP-glo luminescence assay. (In general: In ADP-Glo the light output rises with the ADP produced.)

For experiment [8], the system named is Calu-1. Briefly: Cell cycle arrest in human Calu1 cells assessed as accumulation at G0/G1 phase at 0.9 uM treated 18 hrs post serum-starvation measured after 18 hrs in presence of fresh medium containing FBS by propidium iodide staining based flow cytometry (reference value: 69.2%). The class given is functional.
Experiment [9] concerns the target T1, Cyclin-dependent kinase 4/cyclin D1 (Homo sapiens). Briefly: Inhibition of CDK4/cyclin D1 in human T47D cells assessed as reduction in phosphorylation of pRb at Ser795 residues at 0.75 to 1.5 uM measured after 18 hrs by Western blot analysis. The class given is cell-based. The method, boiled down: as §1
The test system of experiment [10] is A549. Briefly: Cell cycle arrest in human A549 cells assessed as accumulation at G2/M phase at 1.6 uM measured after 18 hrs by propidium iodide staining based flow cytometry (reference value: 18%). It counts as functional.
The test system of experiment [11] is MDA-MB-468. Kind of experiment: Cell cycle arrest in human MDA-MB-468 cells assessed as accumulation at sub-G1 phase at 10.85 uM measured after 18 hrs by propidium iodide staining based flow cytometry relative to control. The class given is functional.
Experiment [12] has as its system MDA-MB-468. Kind of experiment: Cell cycle arrest in human MDA-MB-468 cells assessed as ratio of G1 to S phase at 10.85 uM measured after 18 hrs by propidium iodide staining based flow cytometry (reference value: 2.17). The class given is functional.
Another experiment concerns the target CDK6/cyclin D1 (Homo sapiens, UniProt Q00534). Kind of experiment: Inhibition of CDK6/cyclin D1 (unknown origin) using RBER-CHKtide as substrate measured after 1 hr by ADP-glo luminescence assay. The class given is protein-complex assay. In short, it runs like this: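 ADP-Glo kinase assay with 200 ng Cdk-cyclin enzyme, ATP (125 µM in 2.5x mix) and 25 µg substrate (RBCTF or RBER-CHKtide, per Cdk). Buffer: Tris, MgCl2, BSA, DTT, MnCl2 cofactor, DMSO. Reaction 1 h at 21°C; ADP-Glo 40 min, then detection reagent 40 min. Luminescence read. IC50 by 4-parameter fit; three independent experiments.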

Experiment [13] relates to A549. Briefly: cells. The following applies: Homo sapiens, A549, 72 h.
Experiment [14] relates to A549. Briefly: Cell cycle arrest in human A549 cells assessed as accumulation at G0/G1 phase at 0.8 uM measured after 18 hrs by propidium iodide staining based flow cytometry (reference value: 58%). It counts as functional.
For experiment [15], the system named is T47D. Kind of experiment: Cell cycle arrest in human T47D cells assessed as accumulation at G0/G1 phase at 0.75 uM treated 18 hrs post serum-starvation measured after 18 hrs in presence of fresh medium containing FBS by propidium iodide staining based flow cytometry (reference value: 60.3%). The class given is functional.
Experiment [16] deals with T47D. Kind of experiment: Cell cycle arrest in human T47D cells assessed as ratio of G1 to S phase at 1.5 uM measured after 18 hrs by propidium iodide staining based flow cytometry (reference value: 2.65). It counts as functional.
Experiment [17] has as its system Calu-1. Kind of experiment: Cell cycle arrest in human Calu1 cells assessed as accumulation at G0/G1 phase at 1.8 uM treated 18 hrs post serum-starvation measured after 18 hrs in presence of fresh medium containing FBS by propidium iodide staining based flow cytometry (reference value: 69.2%). It counts as functional.
A further experiment deals with CDK2/Cyclin A2 (Homo sapiens, UniProt P24941). Briefly: Inhibition of human full length N-terminal GST-fused CDK2 (M1 to L298 residues)/human full length Cyclin-A2 (M1 to L432 residues) expressed in Sf9 cells using histone H1 as substrate measured after 1 hr by ADP-glo luminescence assay.
Experiment [18] relates to A549. Briefly: Cell cycle arrest in human A549 cells assessed as ratio of G1 to S phase at 1.6 uM measured after 18 hrs by propidium iodide staining based flow cytometry (reference value: 2.7). The class given is functional.
Experiment [19] has as its system MDA-MB-468. Briefly: Cell cycle arrest in human MDA-MB-468 cells assessed as ratio of G1 to S phase at 22 uM measured after 18 hrs by propidium iodide staining based flow cytometry (reference value: 2.17). It counts as functional.

The source made the active and inactive calls. The rule behind the calls is not given here.

Chain of CDK6/cyclin D1 (P24385 whole entry): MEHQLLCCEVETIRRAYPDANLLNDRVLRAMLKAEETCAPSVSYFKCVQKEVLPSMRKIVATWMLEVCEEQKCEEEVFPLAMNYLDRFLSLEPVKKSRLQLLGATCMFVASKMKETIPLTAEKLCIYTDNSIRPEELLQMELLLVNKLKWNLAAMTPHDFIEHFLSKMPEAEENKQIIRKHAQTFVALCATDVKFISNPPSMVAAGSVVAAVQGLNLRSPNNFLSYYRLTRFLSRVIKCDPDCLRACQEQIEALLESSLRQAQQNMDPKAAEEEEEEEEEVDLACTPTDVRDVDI
Chain of CDK6/cyclin D1 (Q00534 whole entry): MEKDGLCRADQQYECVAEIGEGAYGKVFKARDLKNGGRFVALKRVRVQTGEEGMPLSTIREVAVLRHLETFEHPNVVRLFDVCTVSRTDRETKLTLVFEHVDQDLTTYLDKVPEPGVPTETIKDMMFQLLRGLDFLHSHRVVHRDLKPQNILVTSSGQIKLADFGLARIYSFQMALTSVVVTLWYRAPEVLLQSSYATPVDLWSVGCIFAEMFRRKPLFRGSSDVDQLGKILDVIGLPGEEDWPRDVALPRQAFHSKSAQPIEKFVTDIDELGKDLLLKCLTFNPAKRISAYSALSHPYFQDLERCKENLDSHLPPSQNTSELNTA
Chain of CDK9/cyclin T1 (O60563 whole entry, the tested form may be a part): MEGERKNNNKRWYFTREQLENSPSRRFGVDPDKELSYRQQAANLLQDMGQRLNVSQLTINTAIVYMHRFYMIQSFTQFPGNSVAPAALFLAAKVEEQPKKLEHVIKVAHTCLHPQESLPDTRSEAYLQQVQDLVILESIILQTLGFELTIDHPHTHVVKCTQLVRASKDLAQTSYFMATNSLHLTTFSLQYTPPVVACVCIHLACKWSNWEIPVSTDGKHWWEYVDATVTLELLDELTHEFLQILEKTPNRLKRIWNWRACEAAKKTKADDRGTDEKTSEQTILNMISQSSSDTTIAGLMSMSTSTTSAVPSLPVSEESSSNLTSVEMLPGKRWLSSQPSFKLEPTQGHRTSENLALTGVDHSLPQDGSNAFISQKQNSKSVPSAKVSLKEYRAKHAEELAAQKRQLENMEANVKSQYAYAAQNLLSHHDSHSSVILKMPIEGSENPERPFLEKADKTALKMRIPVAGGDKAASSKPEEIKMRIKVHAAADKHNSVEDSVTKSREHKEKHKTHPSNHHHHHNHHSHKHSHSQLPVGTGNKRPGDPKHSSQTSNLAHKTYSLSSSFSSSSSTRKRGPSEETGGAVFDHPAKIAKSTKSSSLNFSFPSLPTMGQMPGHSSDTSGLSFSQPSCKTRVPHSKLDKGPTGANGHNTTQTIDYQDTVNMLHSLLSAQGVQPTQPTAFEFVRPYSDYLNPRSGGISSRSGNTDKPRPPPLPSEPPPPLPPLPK
Chain of CDK9/cyclin T1 (P50750 whole entry, the tested form may be a part): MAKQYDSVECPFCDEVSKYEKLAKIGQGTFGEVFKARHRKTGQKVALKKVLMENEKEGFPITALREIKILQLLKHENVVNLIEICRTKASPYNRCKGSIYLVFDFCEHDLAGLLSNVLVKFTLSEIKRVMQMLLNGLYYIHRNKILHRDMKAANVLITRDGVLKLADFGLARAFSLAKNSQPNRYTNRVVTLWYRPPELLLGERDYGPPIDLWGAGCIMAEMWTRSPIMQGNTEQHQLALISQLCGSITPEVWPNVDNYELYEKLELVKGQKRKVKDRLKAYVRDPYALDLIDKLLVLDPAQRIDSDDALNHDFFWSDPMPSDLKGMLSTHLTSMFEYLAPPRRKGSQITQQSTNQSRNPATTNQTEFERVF

As usually defined, the IC50 is the point on the concentration scale where inhibition reaches its midpoint. In general, EC50 refers to the concentration needed to bring the measured effect to its halfway point. A high value points to a less potent agent. On to `O=C(COc1ccc(-c2nc3ccccc3c(=O)[nH]2)cc1)Nc1cccc(Cl)c1`, for which the inhibition result in experiment [1] is “inactive”. For the same compound, the Ratio with A549 [2] was determined as 1.07; in the experiment on T47D [7] it was 22; in the experiment with MDA-MB-468 [12], 3.46; with T47D [16] it was 12; in the experiment with A549 [18] it was 0.75; in the experiment on MDA-MB-468 [19] it was 3.15. In the experiment with A549 [3], the result was inactive. Also, the inhibition result in experiment [4], in experiment [5] and in [9] was “Active” each time. Moreover, the IC50 is greater than 5 µM on Cytochrome P450 1A2, greater than 100 µM at CDK9/cyclin T1, greater than 100 µM at CDK6/cyclin D1 and greater than 100 µM at CDK2/Cyclin A2. The Activity in the experiment with A549 [6] is 16%; with Calu-1 [8], 75%; with A549 [10], 70%; with MDA-MB-468 [11], 0%; with A549 [14] it was 65%; in the experiment on T47D [15] it was 77%. Also, the Activity in the experiment with Calu-1 [17] was 88%. Further, in the experiment with A549 [13], the response was half-maximal at 0.8 µM (EC50).
